Experimental findings from ChEMBL document CHEMBL3045155, “Design, synthesis, and insecticidal activities of novel monohalovinylated pyrethroids” (2011) are described below.

In brackets after ≈: the same amount, converted by molar mass.

Common to all, as to type: functional
For assay [1], the system named is Culex pipiens pallens. Put plainly: Potency index, ratio of LC50 for cypermethrin to LC50 for test compound against Culex pipiens pallens (mosquito) fourth-instar larvae assessed as insect mortality measured 24 hr post compound exposure by dipping method.
Assay [2] deals with Culex pipiens pallens. The experiment in a line: Insecticidal activity against Culex pipiens pallens (mosquito) fourth-instar larvae assessed as insect mortality measured 24 hr post compound exposure by dipping method. The conditions noted are these: for LC50: Culex pipiens, 24 h.
The test system of assay [3] is Mythimna separata. The experiment in a line: Insecticidal activity against Mythimna separata (Oriental armyworm) grown on compound pre-treated corn leaves assessed as insect mortality measured 48 hr post compound exposure. In short, it runs like this:
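Leaves on filter paper in Petri dishes dipped 5 s in test solutions (acetone, diluted with water) and air-dried, then infested with 10 third-instar larvae; concentrations 500.0 down to 0.25 mg L-1; triplicate per concentration; 26 ± 1 °C, 70 ± 10% RH; percentage mortality at 48 h.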

As usually defined, the LC50 is the concentration that kills 50% of the test population. With `CC1(C)[C@H](/C=C/Cl)[C@H]1CC(=O)OCc1c(F)c(F)cc(F)c1F` (relative stereo), the RatioLC50 in assay [1] came out at 4.3. In assay [2], the LC95 is 0.358 mg/L (≈ 1.02 µM) and the LC50 is 0.249 mg/L (≈ 0.71 µM).
Regarding `C=CCC1=C(C)C(COC(=O)C[C@H]2[C@@H](/C=C/Br)C2(C)C)CC1=O` (relative stereo), the RatioLC50 in assay [1] turned out to be 2.4. Moreover, in assay [2], the LC95 is 0.7054 mg/L (≈ 1.85 µM) and the LC50 was 0.44 mg/L (≈ 1.15 µM).
On to `CC1(C)C(C=C(Cl)Cl)C1C(=O)OC(C#N)c1cccc(Oc2ccccc2)c1` (stereo not drawn) [ALPHA-CYPERMETHRIN], for which, in assay [1], the RatioLC50 amounted to 100. In assay [2], the LC95 is on record as 0.0286 mg/L (≈ 0.0687 µM) and the LC50 amounted to 0.0106 mg/L (≈ 0.0255 µM).
For `CC1(C)[C@H](C(=O)O[C@H](C#N)c2cccc(Oc3ccccc3)c2)[C@@H]1C=C(Br)Br` [DELTAMETHRIN], in assay [1], the RatioLC50 is 883. Moreover, the median lethal concentration (LC50) in assay [3] was 0.149 mg/L (≈ 0.294 µM); in assay [2] it was 0.0012 mg/L (≈ 0.00238 µM). Moreover, the LC95 in assay [2] was 0.0033 mg/L (≈ 0.00653 µM).
